≈ marks a conversion by molar mass, not a printed value. Calls of active or inactive are those of the source. The rule behind the calls is not given here.
Legend:
[1] = Aqueous solubility in PBS buffer at pH 7.4 after 24 hrs; assay type: physicochemical
3T3-L1 [2] = test: Lipid lowering activity in mouse 3T3-L1 cells assessed as reduction in adipogenic cocktail-induced triglyceride levels at 1 uM incubated for 6 days by GPO-POD assay relative to control; assay type: functional; parameters: scale not given: the % may be the effect or the level left; conditions: time 6 day
Method in brief: (§1)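 Confluent 3T3-L1 cells were treated from day 0 in cocktail (IBMX, dexamethasone, insulin) for 3 days, then re-dosed in insulin medium for 3 more days. For dose–response, concentrations were 0–10 µM (0.01, 0.1, 0.3, 1, 3, 10). On day 6, cells were lysed in 0.2% Triton X-100 and TG was measured by GPO-POD and normalized to BCA protein as % of control. EC50 was fitted from the dose–response. N = 4.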

[3] = Intrinsic clearance in Sprague-Dawley rat liver microsomes assessed as rate constant […] up to 60 mins in presence of NADPH by LC-MS/MS analysis; assay type: ADME, Microsome; conditions: read-out: CLH
3T3-L1 [4] = test: Activation of AMPK pathway in adipogenic cocktail-induced mouse 3T3-L1 cells assessed as increase in phosphorylation AMPKalpha at Thr172 residue at 0.01 to 1 uM after 24 hrs by Western blot analysis; assay type: cell-based; conditions: filed as activator, dose 0.01-1 µM
Method in brief: (§2)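 Confluent 3T3-L1 pre-adipocytes exposed to adipogenic cocktail for 24 h with or without compound (0, 0.01, 0.1, 1 µM); DMSO vehicle. Lysates analysed by SDS-PAGE/Western blot for pAMPKα (Thr-172), normalized to actin, Ctrl set as 1. N = 4 independent experiments.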

[5] = Stability in Sprague-Dawley rat liver microsomes assessed as rate constant […] up to 60 mins in presence of NADPH by LC-MS/MS analysis; assay type: ADME, Microsome
[6] = Stability in Sprague-Dawley rat liver microsomes assessed as remaining compound […] up to 60 mins in presence of NADPH by LC-MS/MS analysis; assay type: ADME, Microsome; conditions: read-out: Stabilty
3T3-L1 [7] = test: Lipid lowering activity in mouse 3T3-L1 cells assessed as reduction in adipogenic cocktail-induced triglyceride levels incubated for 6 days by GPO-POD assay; assay type: functional, cell-based; conditions: for EC50: 3T3-L1, 144 h; for Activity: dose 1-5 µM, time 6.0 day; method in brief: as §1
3T3-L1 [8] = test: Inhibition of mouse 3T3-L1 cells adipocyte differentiation assessed as reduction in adipogenic cocktail-induced C/EBPdelta mRNA expression after 24 hrs by RT-qPCR analysis; assay type: functional, cell-based; conditions: dose 0.01-1 µM
Method in brief: (§3)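 Confluent 3T3-L1 preadipocytes received differentiation cocktail (0.5 mM IBMX, 100 ng/mL dexamethasone, 2 µg/mL insulin) with compound (0.01–1 µM; metformin 1 mM) for 24 h. mRNA was measured by SYBR Green RT-qPCR (30 cycles), normalized to β-actin, with the differentiated control set to 1. N = 4 independent experiments.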

3T3-L1 [9] = test: Cytotoxicity against mouse 3T3-L1 cells assessed as change in LDH releasing level at 5 uM after 6 days by LDH releasing assay; assay type: cell-based; conditions: 3t3-l1, 144 h, time 6 day
Method in brief: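 Differentiating 3T3-L1 cells were treated at 5 µM for 6 days. Plates were centrifuged and LDH activity in the supernatant was read at 490 nm. Release was expressed as fold = (treated − blank)/(control − blank), with untreated cells as blank and vehicle-differentiated control set to 1.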

[10] = Half life in Sprague-Dawley rat liver microsomes assessed as rate constant […] up to 60 mins in presence of NADPH by LC-MS/MS analysis; assay type: ADME, Microsome
3T3-L1 [11] = test: Lipid lowering activity in mouse 3T3-L1 cells assessed as reduction in adipogenic cocktail-induced triglyceride levels at 1 uM incubated for 6 days by Oil-red O staining based assay; assay type: functional, cell-based; conditions: time 6.0 day
Method in brief: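 Differentiating 3T3-L1 cells were treated at 1 µM for 6 days, then washed with PBS and fixed in 4% formaldehyde for 1 h. Cells were stained with 0.3% Oil Red O for 30 min at room temperature in the dark and imaged at ×200.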

3T3-L1 [12] = test: Inhibition of mouse 3T3-L1 cells adipocyte differentiation assessed as reduction in adipogenic cocktail-induced C/EBPalpha mRNA expression after 24 hrs by RT-qPCR analysis; assay type: functional, cell-based; conditions: dose 0.01-1 µM; method in brief: as §3
3T3-L1 [13] = test: Inhibition of mouse 3T3-L1 cells adipocyte differentiation assessed as reduction in adipogenic cocktail-induced PPARgamma mRNA expression after 24 hrs by RT-qPCR analysis; assay type: functional, cell-based; conditions: dose 0.01-1 µM; method in brief: as §3
3T3-L1 [14] = test: Inhibition of mouse 3T3-L1 cells adipocyte differentiation assessed as reduction in adipogenic cocktail-induced C/EBPbeta mRNA expression after 24 hrs by RT-qPCR analysis; assay type: functional, cell-based; conditions: dose 0.01-1 µM; method in brief: as §3
Mus musculus = test: Antiobesity activity in high fat diet-induced obese C57BL/6J mouse model assessed as decrease in body weight at 50 mg/kg, ip administered for every other days for 5 weeks; assay type: functional; parameters: scale not given: the % may be the effect or the level left
3T3-L1 [15] = test: Inhibition of mouse 3T3-L1 cells adipocyte differentiation assessed as reduction in adipogenic cocktail-induced ACC protein expression after 6 days by Western blot analysis; assay type: functional, cell-based; conditions: time 6.0 day
Method in brief: (§4)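 3T3-L1 preadipocytes were differentiated with cocktail for 3 days, then insulin medium for 3 days, with compound (0.3 or 1 µM) present throughout. Cells were harvested on day 6 and proteins measured by Western blot, with densitometry normalized to actin.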

3T3-L1 [16] = test: Inhibition of mouse 3T3-L1 cells adipocyte differentiation assessed as reduction in adipogenic cocktail-induced SREBP-1c protein expression after 24 hrs by Western blot analysis; assay type: functional, cell-based
Method in brief: (§5)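 3T3-L1 preadipocytes were exposed to adipogenic cocktail with compound (0.3 or 1 µM) and harvested on day 1. Lysates were resolved by SDS-PAGE, immunoblotted (primary antibody overnight at 4 °C, HRP secondary) and quantified by densitometry normalized to actin.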

3T3-L1 [17] = test: Inhibition of mouse 3T3-L1 cells adipocyte differentiation assessed as reduction in adipogenic cocktail-induced C/EBPdelta mRNA expression at 1 mM after 24 hrs by RT-qPCR analysis; assay type: functional, cell-based; method in brief: as §3
3T3-L1 [18] = test: Inhibition of mouse 3T3-L1 cells adipocyte differentiation assessed as reduction in adipogenic cocktail-induced C/EBPalpha protein expression after 24 hrs by Western blot analysis; assay type: functional, cell-based; method in brief: as §5
3T3-L1 [19] = test: Inhibition of mouse 3T3-L1 cells adipocyte differentiation assessed as reduction in adipogenic cocktail-induced FAS protein expression after 6 days by Western blot analysis; assay type: functional, cell-based; conditions: time 6.0 day; method in brief: as §4
3T3-L1 [20] = test: Activation of AMPK pathway in adipogenic cocktail-induced mouse 3T3-L1 cells assessed as increase in phosphorylation AMPKalpha at Thr172 residue after 24 hrs by Western blot analysis; assay type: cell-based; conditions: filed as activator; method in brief: as §2
3T3-L1 [21] = test: Inhibition of mouse 3T3-L1 cells adipocyte differentiation assessed as reduction in adipogenic cocktail-induced SCD1 protein expression after 6 days by Western blot analysis; assay type: functional, cell-based; conditions: time 6.0 day; method in brief: as §4
C2C12 [22] = test: Activation of AMPK pathway in mouse C2C12 cells assessed as increase in glucose uptake at 1 mM after 6 hrs in presence of insulin by 2-NBDG/Hoechst 33342 staining based Confocal microscopic method; assay type: cell-based; conditions: filed as activator
Method in brief: (§6)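 C2C12 myoblasts kept in DMEM with 10% FBS and 1% penicillin/streptomycin at 37 °C under 5% CO2.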

3T3-L1 [23] = test: Lipid lowering activity in mouse 3T3-L1 cells assessed as reduction in adipogenic cocktail-induced triglyceride levels […] incubated for 6 days by GPO-POD assay relative to control; assay type: functional; parameters: scale not given: the % may be the effect or the level left; conditions: time 6 day
C2C12 [24] = test: Activation of AMPK pathway in mouse C2C12 cells assessed as increase in glucose uptake at 1 mM after 6 hrs by 2-NBDG/Hoechst 33342 staining based Confocal microscopic method; assay type: cell-based; conditions: filed as activator; method in brief: as §6
3T3-L1 [25] = test: Inhibition of mouse 3T3-L1 cells adipocyte differentiation assessed as reduction in adipogenic cocktail-induced PPARgamma protein expression after 24 hrs by Western blot analysis; assay type: functional, cell-based; method in brief: as §5
3T3-L1 [26] = test: Inhibition of mouse 3T3-L1 cells adipocyte differentiation assessed as reduction in adipogenic cocktail-induced C/EBPbeta mRNA expression at 1 mM after 24 hrs by RT-qPCR analysis; assay type: functional, cell-based; method in brief: as §3
3T3-L1 [27] = test: Inhibition of mouse 3T3-L1 cells adipocyte differentiation assessed as reduction in adipogenic cocktail-induced PPARgamma mRNA expression at 1 mM after 24 hrs by RT-qPCR analysis; assay type: functional, cell-based; method in brief: as §3
3T3-L1 [28] = test: Inhibition of mouse 3T3-L1 cells adipocyte differentiation assessed as reduction in adipogenic cocktail-induced C/EBPalpha mRNA expression at 1 mM after 24 hrs by RT-qPCR analysis; assay type: functional, cell-based; method in brief: as §3
3T3-L1 [29] = test: Activation of AMPK pathway in mouse 3T3-L1 cells assessed as increase in number of mitochondria copy at 2 uM after 24 hrs in presence of compound C by mito-tracker staining based Confocal microscopic method
Method in brief: (§7)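 3T3-L1 cells grown in DMEM with 10% FBS at 37 °C and 5% CO2. After treatment, cells were stained for 30 min at 37 °C in the dark with 1 µM Mito-Tracker plus Hoechst 33342 (1:1000) and imaged by confocal microscopy (excitation 633 and 405 nm). Mitochondrial copy number was also taken as the mtDNA/nDNA ratio by PCR (cytochrome C versus 18S rRNA).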

3T3-L1 [30] = test: Activation of AMPK pathway in mouse 3T3-L1 cells assessed as increase in number of mitochondria copy at 2 uM after 24 hrs by mito-tracker staining based Confocal microscopic method; conditions: filed as activator; method in brief: as §7

## COc1ccc2[nH]c(-c3nc(NCCN4CCCC4)c4ccccc4n3)c(C=O)c2c1
[1]
  solubility at 24 h: 56.4 µg/mL (≈ 136 µM)
3T3-L1 [2]
  Activity: >=50%
[3]
  microsomal CLint: 6.6 µL/min/mg
3T3-L1 [4]
  Activity: Active
[5]
  k el at 1 h: 0.00011 s⁻¹
[6]
  remaining at 1 h: 66.6%
3T3-L1 [7]
  EC50: 310 nM
  Activity: Dose-dependent effect
3T3-L1 [8]
  inhibition: Dose-dependent effect
3T3-L1 [9]
  Activity: Non-Toxic
[10]
  half-life: 1.75 h
3T3-L1 [11]
  Activity: Active
3T3-L1 [12]
  inhibition: Dose-dependent effect
3T3-L1 [13]
  inhibition: Dose-dependent effect
3T3-L1 [14]
  inhibition: Dose-dependent effect

## O=Cc1c(-c2nc3ccccc3c(=O)[nH]2)[nH]c2ccccc12
Mus musculus
  Activity: 14.6%

## CN(C)C(=N)NC(=N)N [METFORMIN]
3T3-L1 [15]
  inhibition: Active
3T3-L1 [16]
  inhibition: Active
3T3-L1 [17]
  inhibition: Active
3T3-L1 [18]
  inhibition: Active
3T3-L1 [19]
  inhibition: Active
3T3-L1 [20]
  Activity: Active
3T3-L1 [21]
  inhibition: Active
C2C12 [22]
  Activity: Active
3T3-L1 [23]
  Activity: 60.3%
C2C12 [24]
  Activity: Active
3T3-L1 [25]
  inhibition: Active
3T3-L1 [26]
  inhibition: Active
3T3-L1 [27]
  inhibition: Active
3T3-L1 [28]
  inhibition: Active

## CCN(CC)CCCCNc1nc(-c2[nH]c3ccc(OC)cc3c2C=O)nc2ccccc12
[1]
  solubility at 24 h: 65.9 µg/mL (≈ 148 µM)
3T3-L1 [2]
  Activity: >=50%
[3]
  microsomal CLint: 2.7 µL/min/mg
3T3-L1 [4]
  Activity: Active
[5]
  k el at 1 h: 4.5e-05 s⁻¹
[6]
  remaining at 1 h: 84%
3T3-L1 [7]
  EC50: 920 nM
  Activity: Dose-dependent effect
3T3-L1 [8]
  inhibition: Dose-dependent effect
3T3-L1 [9]
  Activity: Non-Toxic
[10]
  half-life: 4.28 h
3T3-L1 [11]
  Activity: Active
3T3-L1 [12]
  inhibition: Dose-dependent effect
3T3-L1 [13]
  inhibition: Dose-dependent effect
3T3-L1 [14]
  inhibition: Dose-dependent effect

## NC(=O)c1ncn([C@@H]2O[C@H](CO)[C@@H](O)[C@H]2O)c1N
3T3-L1 [29]
  Activity: inactive
3T3-L1 [30]
  Activity: Active

## O=Cc1c(-c2nc(NCCCCN3CCCC3)c3ccccc3n2)[nH]c2ccccc12
[1]
  solubility at 24 h: 15.1 µg/mL (≈ 36.5 µM)
3T3-L1 [2]
  Activity: >=50%
[3]
  microsomal CLint: 2.8 µL/min/mg
3T3-L1 [4]
  Activity: Active
[5]
  k el at 1 h: 4.67e-05 s⁻¹
[6]
  remaining at 1 h: 83.9%
3T3-L1 [7]
  EC50: 510 nM
  Activity: Dose-dependent effect
3T3-L1 [8]
  inhibition: Dose-dependent effect
3T3-L1 [9]
  Activity: Non-Toxic
[10]
  half-life: 4.13 h
3T3-L1 [11]
  Activity: Active
3T3-L1 [12]
  inhibition: Dose-dependent effect
3T3-L1 [13]
  inhibition: Dose-dependent effect
3T3-L1 [14]
  inhibition: Dose-dependent effect

Reference: ChEMBL document CHEMBL4732044, “Discovery of a promising agent IQZ23 for the treatment of obesity and related metabolic disorders” (Eur J Med Chem, 2020)
